Assay results reported in ChEMBL document CHEMBL3616378 (J Med Chem, 2015).

Key:
[1] = biological target: Voltage-gated inwardly rectifying potassium channel KCNH2 (Homo sapiens, UniProt Q12809); test: Inhibition of human ERG at 10 uM
[2] = biological target: Metabotropic glutamate receptor 2 (Homo sapiens, UniProt Q14416, L300Q); test: Agonist activity at human recombinant mGlu2 receptor L300Q mutant expressed in AV12 cells assessed as stimulation of Ca2+ mobilization after 1 hr by FLIPR assay; format: functional, cell-based
[3] = Fraction unbound in human plasma; format: ADME, cell-free
[4] = Cmax in Sprague-Dawley rat at 5 mg/kg, po; format: ADME, organism-based; set-up: dose 5 mg/kg, route oral; settings: in vivo
Procedure, shortened: (§1)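 Fasted male Sprague–Dawley rats (~250 g) received a single dose of compound dissolved in water and adjusted to pH 7–7.5 with NaOH, given iv, by oral gavage or ip. Serial blood samples (11–12 per rat) were drawn from a jugular vein catheter into EDTA and kept frozen. Plasma was mixed with methanol:water (1:1) containing an analogue internal standard for analysis. Mean plasma parameters are reported.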

[5] = AUC (0 to 24 hrs) in Sprague-Dawley rat at 3 mg/kg, ip; format: ADME, organism-based; set-up: time < 24 hr, dose 3 mg/kg, route intraperitoneal; settings: in vivo; procedure, shortened: as §1
[6] = AUC (0 to 24 hrs) in Sprague-Dawley rat at 10 mg/kg, ip; format: ADME, organism-based; set-up: dose 10 mg/kg, time < 24 hr, route intraperitoneal; settings: in vivo; procedure, shortened: as §1
[7] = Plasma concentration in Sprague-Dawley rat at 3 mg/kg, ip after 1 hr; format: ADME, organism-based
Procedure, shortened: (§2)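 Separate experiment: single ip doses of 1, 3 and 10 mg/kg to rats, compound in water adjusted to pH 7–7.5 with NaOH; plasma (with csf) sampled at 0.5, 1 and 4 h; mean plasma concentrations ± SEM reported.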

[8] = Plasma concentration in Sprague-Dawley rat at 10 mg/kg, ip after 4 hrs; format: ADME, organism-based; procedure, shortened: as §2
[9] = biological target: T1, Metabotropic glutamate receptor 3 (Homo sapiens, UniProt Q14832); test: Agonist activity at human recombinant mGlu3 receptor expressed in AV12 cells assessed as inhibition of forskolin-stimulated cAMP production after 1 hr by fluorescence assay; format: functional, cell-based
[10] = biological target: T1, Metabotropic glutamate receptor 3; test: Antagonist activity at human recombinant mGlu3 receptor expressed in AV12 cells assessed as reversal of DCG-4-inhibited, forskolin-stimulated cAMP production after 1 hr by fluorescence assay; format: functional, cell-based
[11] = biological target: Metabotropic glutamate receptor 5 (Homo sapiens, UniProt P41594); test: Agonist activity at human recombinant mGlu5 receptor expressed in AV12 cells assessed as stimulation of Ca2+ mobilization after 1 hr by FLIPR assay; format: functional, cell-based
Rattus norvegicus = test: Toxicity in Sprague-Dawley rat assessed as impairment of neuromuscular coordination at 10 mg/kg, ip after 1 hr by rotarod test; format: organism-based; settings: in vivo

T1 sequence (Q14832 whole entry): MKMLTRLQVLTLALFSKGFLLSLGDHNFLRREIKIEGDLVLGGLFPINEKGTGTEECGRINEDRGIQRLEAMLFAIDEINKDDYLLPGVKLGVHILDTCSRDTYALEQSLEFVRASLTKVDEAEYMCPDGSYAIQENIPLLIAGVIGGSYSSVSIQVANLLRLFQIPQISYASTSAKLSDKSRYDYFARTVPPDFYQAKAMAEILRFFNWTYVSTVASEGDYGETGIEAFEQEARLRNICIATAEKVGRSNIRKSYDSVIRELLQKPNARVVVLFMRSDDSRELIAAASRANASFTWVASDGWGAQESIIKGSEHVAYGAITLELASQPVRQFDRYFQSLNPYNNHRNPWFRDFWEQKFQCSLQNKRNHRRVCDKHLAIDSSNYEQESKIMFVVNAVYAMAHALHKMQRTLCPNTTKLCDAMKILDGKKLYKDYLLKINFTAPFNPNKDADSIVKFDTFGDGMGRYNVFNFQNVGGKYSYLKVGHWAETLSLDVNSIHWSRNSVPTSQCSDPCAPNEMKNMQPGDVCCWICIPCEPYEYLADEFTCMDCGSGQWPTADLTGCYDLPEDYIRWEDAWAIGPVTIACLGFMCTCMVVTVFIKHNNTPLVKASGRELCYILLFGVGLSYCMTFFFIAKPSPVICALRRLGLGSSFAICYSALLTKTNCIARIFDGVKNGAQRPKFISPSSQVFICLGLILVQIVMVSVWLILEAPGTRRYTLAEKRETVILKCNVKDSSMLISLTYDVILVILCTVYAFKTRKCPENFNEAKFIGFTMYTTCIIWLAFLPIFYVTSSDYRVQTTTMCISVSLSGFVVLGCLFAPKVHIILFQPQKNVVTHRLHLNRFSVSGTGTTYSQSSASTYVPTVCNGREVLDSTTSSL
Sequence of Metabotropic glutamate receptor 5 (P41594 whole entry): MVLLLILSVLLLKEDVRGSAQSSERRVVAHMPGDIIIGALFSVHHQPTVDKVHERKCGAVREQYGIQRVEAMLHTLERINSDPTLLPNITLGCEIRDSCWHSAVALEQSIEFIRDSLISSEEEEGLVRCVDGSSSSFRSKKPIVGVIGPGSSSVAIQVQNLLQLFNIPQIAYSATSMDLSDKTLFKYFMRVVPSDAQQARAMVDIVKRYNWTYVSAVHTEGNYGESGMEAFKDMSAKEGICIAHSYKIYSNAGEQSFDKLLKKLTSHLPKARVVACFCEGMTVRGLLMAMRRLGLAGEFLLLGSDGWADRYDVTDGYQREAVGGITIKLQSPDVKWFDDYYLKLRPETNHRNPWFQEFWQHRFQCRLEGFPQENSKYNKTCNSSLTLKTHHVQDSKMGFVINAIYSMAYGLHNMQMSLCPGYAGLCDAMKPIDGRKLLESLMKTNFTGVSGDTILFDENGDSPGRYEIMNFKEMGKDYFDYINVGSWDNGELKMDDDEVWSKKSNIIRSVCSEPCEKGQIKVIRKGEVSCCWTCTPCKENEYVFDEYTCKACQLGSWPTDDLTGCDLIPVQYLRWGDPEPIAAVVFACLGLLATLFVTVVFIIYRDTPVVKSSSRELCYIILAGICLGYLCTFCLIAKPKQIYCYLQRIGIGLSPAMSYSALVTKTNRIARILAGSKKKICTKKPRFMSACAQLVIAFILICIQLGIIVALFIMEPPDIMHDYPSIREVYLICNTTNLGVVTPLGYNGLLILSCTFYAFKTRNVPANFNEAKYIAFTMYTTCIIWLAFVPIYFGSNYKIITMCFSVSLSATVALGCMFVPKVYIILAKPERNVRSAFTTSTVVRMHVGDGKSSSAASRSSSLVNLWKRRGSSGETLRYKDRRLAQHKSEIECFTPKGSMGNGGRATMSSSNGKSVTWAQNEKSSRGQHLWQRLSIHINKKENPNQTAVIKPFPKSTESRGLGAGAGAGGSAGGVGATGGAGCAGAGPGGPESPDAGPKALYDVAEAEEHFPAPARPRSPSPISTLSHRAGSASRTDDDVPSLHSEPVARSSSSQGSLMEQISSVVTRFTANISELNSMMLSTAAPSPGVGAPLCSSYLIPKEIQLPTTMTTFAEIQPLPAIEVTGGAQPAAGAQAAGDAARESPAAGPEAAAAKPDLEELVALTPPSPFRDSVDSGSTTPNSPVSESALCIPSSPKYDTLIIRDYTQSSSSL
Sequence of Metabotropic glutamate receptor 2 (Q14416 19-872 L300Q limits assumed): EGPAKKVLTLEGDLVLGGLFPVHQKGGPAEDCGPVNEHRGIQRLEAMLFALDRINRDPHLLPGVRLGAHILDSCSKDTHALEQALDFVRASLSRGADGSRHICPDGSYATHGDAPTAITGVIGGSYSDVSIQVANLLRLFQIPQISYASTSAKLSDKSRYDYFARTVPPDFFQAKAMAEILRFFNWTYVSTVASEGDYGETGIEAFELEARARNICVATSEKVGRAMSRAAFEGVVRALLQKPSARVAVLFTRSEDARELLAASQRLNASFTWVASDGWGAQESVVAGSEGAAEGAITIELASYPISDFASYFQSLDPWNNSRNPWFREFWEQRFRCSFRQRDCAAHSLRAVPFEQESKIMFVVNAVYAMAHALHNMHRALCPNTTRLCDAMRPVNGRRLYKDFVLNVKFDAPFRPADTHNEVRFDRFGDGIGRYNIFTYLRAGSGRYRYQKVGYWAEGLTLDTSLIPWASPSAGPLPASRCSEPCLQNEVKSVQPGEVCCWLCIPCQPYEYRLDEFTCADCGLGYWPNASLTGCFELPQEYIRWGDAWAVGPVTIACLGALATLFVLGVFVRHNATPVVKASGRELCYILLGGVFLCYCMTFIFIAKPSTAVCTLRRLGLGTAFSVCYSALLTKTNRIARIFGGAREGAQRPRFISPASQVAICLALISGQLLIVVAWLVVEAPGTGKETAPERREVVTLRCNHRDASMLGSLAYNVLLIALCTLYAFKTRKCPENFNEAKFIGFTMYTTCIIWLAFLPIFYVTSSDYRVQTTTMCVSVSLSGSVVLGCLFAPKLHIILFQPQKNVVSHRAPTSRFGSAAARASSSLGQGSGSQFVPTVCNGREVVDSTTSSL
Sequence of Voltage-gated inwardly rectifying potassium channel KCNH2 (Q12809 whole entry): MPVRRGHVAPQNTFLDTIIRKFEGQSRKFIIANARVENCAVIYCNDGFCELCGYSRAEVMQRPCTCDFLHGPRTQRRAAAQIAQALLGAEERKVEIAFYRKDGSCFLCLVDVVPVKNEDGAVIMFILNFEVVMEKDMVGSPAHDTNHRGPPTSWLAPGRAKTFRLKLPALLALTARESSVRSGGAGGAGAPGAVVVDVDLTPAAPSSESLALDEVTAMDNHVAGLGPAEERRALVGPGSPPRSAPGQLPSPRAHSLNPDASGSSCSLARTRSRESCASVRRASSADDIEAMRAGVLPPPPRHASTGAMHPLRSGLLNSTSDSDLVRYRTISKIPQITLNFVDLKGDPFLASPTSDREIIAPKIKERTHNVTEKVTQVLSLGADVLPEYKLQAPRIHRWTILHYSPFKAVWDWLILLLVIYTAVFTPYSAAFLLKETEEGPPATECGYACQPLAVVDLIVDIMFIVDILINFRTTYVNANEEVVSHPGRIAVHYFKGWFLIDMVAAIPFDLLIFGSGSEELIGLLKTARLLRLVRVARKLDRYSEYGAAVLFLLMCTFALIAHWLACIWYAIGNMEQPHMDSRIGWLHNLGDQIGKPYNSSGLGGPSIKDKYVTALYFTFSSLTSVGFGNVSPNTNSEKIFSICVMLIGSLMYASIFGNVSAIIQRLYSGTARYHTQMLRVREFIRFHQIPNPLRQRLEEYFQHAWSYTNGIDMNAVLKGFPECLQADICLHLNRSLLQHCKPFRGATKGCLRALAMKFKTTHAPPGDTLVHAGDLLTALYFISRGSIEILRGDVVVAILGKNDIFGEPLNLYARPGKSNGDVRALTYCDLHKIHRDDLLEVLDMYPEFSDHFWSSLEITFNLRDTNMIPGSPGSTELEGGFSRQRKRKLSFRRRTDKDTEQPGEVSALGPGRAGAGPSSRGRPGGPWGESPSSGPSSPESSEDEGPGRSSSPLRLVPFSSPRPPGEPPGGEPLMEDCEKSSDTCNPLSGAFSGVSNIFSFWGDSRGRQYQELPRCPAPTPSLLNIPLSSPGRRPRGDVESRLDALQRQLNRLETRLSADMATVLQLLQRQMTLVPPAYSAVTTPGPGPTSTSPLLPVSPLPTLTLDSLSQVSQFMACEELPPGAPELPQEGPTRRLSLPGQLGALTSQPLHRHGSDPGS

EC50 [2]: 0.0221 µM
fraction unbound [3]: > 0.98
Cmax [4]: 0.22 µM
AUC(0-t) at 24 h [5]: 10.8 µM·h
AUC(0-t) at 24 h [6]: 43.1 µM·h
concentration at 1 h [7]: 4.98 µM
concentration at 4 h [8]: 3.02 µM
EC50 [9]: 0.129 µM
IC50 [10]: 2.73 µM
EC50 [11]: > 25 µM
SMILES: N[C@@]1(C(=O)O)C[C@@H](Sc2nc[nH]n2)[C@H]2[C@H](C(=O)O)[C@H]21
inhibition (INH) [1]: Not Active
Activity (Rattus norvegicus): Toxic
